# Assay outcomes (PubChem)
# Sampled rows, rich in hits. Any-hit rate of the full collection: about 1.3%.
# RAD54 branch: inhibitors of human RAD54 branch migration, primary screen, biochemical, fluorescence, single point; DNA repair and recombination protein RAD54-like (Homo sapiens), Q92698; inhibition, % at 10.4 µM; actives 0.14% (n = 360,000); RAD54 Holliday junction branch migration, FAM/BHQ fluorescence; AID 602329, 2012;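 active = mean normalized replicate activity at least 40 and at least half of replicates scoring 40 or more; inconclusive = only one of the two criteria met; inactive = mean below 40 and under half of replicates reaching 40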;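 note: 0% = median of neutral control wells and 100% = median of positive control wells; inhibitors cause a drop in the FAM fluorescence signal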
# Xi reactivation: activators of inactive X chromosome reactivation, primary screen, imaging, XiGFP fibroblasts, GFP high-content imaging, set 2; XiGFP mouse fibroblasts, % GFP-positive cells imaging, 3 d; cells co-treated with 5-aza-dC sensitizer; scaled so ellipticine positive control = 100%; activation, % at 7.58 µM; actives 0.055% (n = 360,000); AID 743238, 2013;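 active = mean normalized replicate activation at least 10% and every replicate at or above 10%; inconclusive = only one of the two criteria met; inactive = mean below 10% and not all replicates reach 10%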;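 note: 0% = median of on-plate neutral control wells and 100% = ellipticine 6 µM median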
#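 Material: XiGFP fibroblasts, SV40-immortalized; Buffer or medium: DMEM containing 5-aza-dC; Compound dosing: single point; Times: 3 days compound exposure.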
# CASP6 VEID inh: human caspase-6 inhibitors, primary screen, biochemical, VEID-R110 fluorescence, single point, set 2; inhibition, % at 12.5 µM; actives 0.53% (n = 350,000); purified caspase-6, Z-VEID-R110 cleavage fluorescence; P55212;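 active = mean inhibition across replicates at least about 35%, with every replicate also reaching that limit, limit read from the data; inconclusive = only one of the two criteria met; inactive = neither criterion met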;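 note: 0% = median of neutral control wells and 100% = no fluorescence left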
# MLL AF4-AF9 inh: inhibitors of AF4 peptide binding to AF9, primary screen, biochemical, AlphaScreen, biotin-AF4 peptide, FLAG-AF9, single point; Protein AF-9 (Homo sapiens), P42568; inhibition, % at 10 µM; actives 0.47% (n = 350,000);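 active = every replicate reaching a set inhibition limit, whatever the replicate mean, cut at about 25% in these data; inconclusive = mean inhibition reaches that limit but some replicates miss it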;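 note: 0% = plate neutral control median and 100% = total signal loss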
# RAD52 anneal inh: RAD52 DNA annealing inhibitors, primary screen, biochemical, FRET, single point, set 2; DNA repair protein RAD52 homolog (Homo sapiens), P43351; recombinant RAD52 DNA annealing, FRET fluorescence; inhibition, % at 18.7 µM; actives 0.46% (n = 360,000); AID 651710, 2012;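 active = every replicate showing at least 50% inhibition; inconclusive = mean inhibition at least 50% but not in every replicate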
# Target sequence (P43351 whole entry, looked up): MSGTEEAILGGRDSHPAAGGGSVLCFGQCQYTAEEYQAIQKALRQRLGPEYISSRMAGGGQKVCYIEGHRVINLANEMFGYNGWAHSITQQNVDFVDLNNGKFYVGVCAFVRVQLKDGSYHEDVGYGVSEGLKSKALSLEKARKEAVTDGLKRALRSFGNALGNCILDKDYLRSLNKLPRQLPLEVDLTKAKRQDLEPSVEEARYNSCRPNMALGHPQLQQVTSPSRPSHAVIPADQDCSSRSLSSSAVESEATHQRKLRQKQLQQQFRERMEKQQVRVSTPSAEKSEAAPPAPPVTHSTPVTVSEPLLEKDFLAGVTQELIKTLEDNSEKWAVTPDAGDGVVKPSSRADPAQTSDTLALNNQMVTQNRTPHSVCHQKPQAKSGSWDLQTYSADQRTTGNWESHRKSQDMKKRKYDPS
# S100A4 MyoIIA: inhibitors of S100A4-myosin IIA peptide binding, primary screen, biochemical, fluorescence polarization, TAMRA-MyoIIA peptide. Protein S100-A4 (Homo sapiens), P26447. inhibition, % at 10.7 µM. actives 0.14% (n = 360,000). AID 652163, 2013;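 active = mean inhibition of at least 70% across replicates, with every replicate also reaching that level; inconclusive = mean inhibition reaches 70% but some replicates fall short; inactive = mean inhibition below 70%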
# Target sequence (P26447 whole entry, looked up): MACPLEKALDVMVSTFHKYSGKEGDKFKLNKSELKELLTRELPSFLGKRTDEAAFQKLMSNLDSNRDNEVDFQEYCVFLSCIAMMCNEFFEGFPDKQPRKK
#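 assay system = human S100A4 monomer with TAMRA-labelled myosin IIA peptide | also added = labelled myosin peptide probe, 5 nM | incubation = 5 min between mix addition and reading | control set = DMSO and TFP controls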
# DNA binding: DNA binding of candidate compounds, dose response, artefact control for RAD54 inhibitor project, biochemical, fluorescence polarization, cherry-pick | shares compounds with RAD54 branch | actives 8% (n = 460) | AC50, µM (top dose mostly 35 µM), for inactives: at the top dose activity change, negative = DNA binding | Acridine orange-DNA displacement, 20 min;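 active = signal drop giving an AC50 within twice the top valid tested concentration of each sample, actives reach about 35 µM in these data; inactive = activity opposite to expected, plus the rest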;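 note: polarization loss reports compound binding to salmon sperm DNA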
# The depositor's hits bear a star; ? = inconclusive; / = no result shown.
SMILES,RAD54 branch,Xi reactivation,CASP6 VEID inh,MLL AF4-AF9 inh,RAD52 anneal inh,S100A4 MyoIIA,DNA binding
CNc1nc(Oc2cccc(F)c2)c2sccc2n1,-1,0,0,-2,12,0,/
CCN(CC)CC(=O)Nc1cccc2c1C(=O)c1ccccc1C2=O,70*,0,/,/,/,/,2%
Cc1ccc(-c2nc(NCCCO)c3ccccc3n2)cc1,?,0,-5,4,-6,3,-2%
CN(C)CCCn1c(SCC(=O)Nc2nc(-c3cccc(Br)c3)cs2)nc2ccccc2c1=O,?,0,-11,35*,2,7,-19%
Cc1cc(NCCCN(C)C)n2c(nc3ccccc32)c1C#N,70*,0,-4,-1,46,-6,-13%
C[C@H](NC(=O)C[C@@H]1C[C@H]2c3cc(N(C)C)ccc3O[C@H]2[C@H](CO)O1)c1ccccc1,-3,0,-1,5,-120,4,/
COc1ccc(S(=O)(=O)N2C[C@@H](O)COC[C@@H]3O[C@H](CC(=O)NCCN4CCCCC4)CC[C@H]32)cc1,1,0,/,/,/,/,/
COc1ccc(/C=C2\C(=N)N3N=C(CC(=O)N4CCOCC4)SC3=NC2=O)cc1,-7,0,-1,-4,-38,-8,/
NCCN1CCN(CCN)CC1,50*,/,/,/,/,/,-11%
CCCCN(CC)CCCNC(=S)Nc1ccc2nc(N3CCN(CC)CC3)cc(C)c2c1,71*,0,-80,5,90*,-20,0%
Cc1[nH]ccc2c1[nH]c1cc(=O)ccc12,68*,0,-4,0,41,13,-12%
CN1CCN(C(c2ccc(F)cc2)c2ccc3cccnc3c2O)CC1 (stereo not given),-8,/,/,/,/,/,/
CCCN(CCC)CCCNC(=O)c1cc2cc3ccc(OC)cc3nc2o1,?,/,/,/,/,/,-18%
C[C@@H]1CN([C@H](C)CO)C(=O)c2ccccc2-c2ccccc2CO[C@@H]1CN(C)S(=O)(=O)c1ccc(F)cc1,0,0,-1,-2,4,17,/
Cc1ccc(S(=O)(=O)Nc2ccc3c(c2)C(=O)N([C@H](C)CO)C[C@H](C)[C@@H](CN(C)CC2CCCCC2)OCCCC[C@H](C)O3)cc1,-3,0,1,10,41,1,/
CN(C)C(CNC(=O)CCCN1C(=O)c2cccc3cccc(c23)C1=O)c1ccccc1 (stereo not given),57*,0,-3,5,18,2,1%
CNC(C)C#Cc1ccc2oc3cccc(OC)c3c(=O)c2c1 (stereo not given),?,0,-1,-1,-5,-7,-14%
O=C(Cc1ccccc1)N1C[C@@H]2[C@H](c3ccccc31)[C@H](CO)N2C(=O)C1CCCCC1,-11,0,1,-5,-5,16,/
CCN(CC)CCN1C(=O)c2cccc3cc(N)cc(c23)C1=O,?,0,-45,-9,3,10,/
O=C(NCC[C@@H]1CC[C@H](NC(=O)C2CCCC2)[C@@H](CO)O1)c1cnccn1,4,0,-2,-4,-2,-34,/
CCOC(=O)c1cc(-c2ccncc2)nc2c1c(C)nn2-c1ccccn1,65*,/,/,/,/,/,-8%
CCN1CCN(CCCNC(=O)c2cc3cc4ccc(OC)cc4nc3o2)CC1,56*,/,/,/,/,/,-22%
CN(C)CCCNc1nc(-c2ccc(Cl)cc2)nc2ccccc12,71*,0,-13,5,50*,-8,-18%
CN(C(=O)c1ccc(F)cc1)c1ccc(OCC(=O)Nc2ccccc2C(=O)O)cc1,5,0,4,-1,-9,5,/
CCOc1ccc2[nH]c3c(NCCN(C)C)ncnc3c2c1,?,0,-7,9,65*,12,0%
SMILES,RAD54 branch,Xi reactivation,CASP6 VEID inh,MLL AF4-AF9 inh,RAD52 anneal inh,S100A4 MyoIIA,DNA binding
Cc1cc(C(=O)OCC(=O)NC2CCCCC2C)c2ccccc2n1 (stereo not given),-4,0,0,0,-13,-1,/
CC[C@H](C)/C=C(C)/C=C/C1=CC2=CC(=O)[C@]3(C)OC(=O)[C@@H](C(C)=O)[C@@H]3C2=CO1,-11,/,19,4,-114,-15,/
COc1ccc2cc3cc(C(=O)NCCCN4CCC(C)CC4)oc3nc2c1,58*,/,/,/,/,/,-20%
CN(C)CCCNc1nc2cc(-c3ccc(C(=O)N4CCN(C)CC4)cc3)sc2c(=O)n1C,?,0,-47,2,75*,4,-16%
c1ccc(-c2nc(NCCCN3CCOCC3)c3ccccc3n2)cc1,?,/,/,/,/,/,6%
COc1ccc(-c2ccc(C3[C@H]4CNC[C@@H]3N4C(=O)Nc3ccc(F)cc3)cc2)cc1 (stereo not given in full),/,0,2,7,-71,0,/
C[C@@H]1CCCCO[C@@H](CN(C)C(=O)Nc2ccc3c(c2)OCO3)[C@H](C)CN([C@@H](C)CO)C(=O)c2cc(NC(=O)Cc3ccccc3)ccc2O1,4,-1,/,/,/,/,/
O=[N+]([O-])c1ccccc1/C=C/C=N/Nc1nc(N2CCCCC2)nc(N2CCCCC2)n1,/,0,0,12,-16,-5,/
COc1ccc(C(=O)Nc2ccc3c(c2)OC[C@@H](C)N(C(C)=O)C[C@@H](C)[C@H](OC)CN(C)C3=O)cc1,-1,0,0,-1,-6,5,/
COc1ccc(S(=O)(=O)Nc2ccc3c(c2)CC(=O)N([C@H](C)CO)C[C@@H](C)[C@@H](CN(C)S(=O)(=O)c2c(C)noc2C)O3)cc1,4,-1,-2,0,13,8,/
C[C@H](CO)N1C[C@H](C)[C@@H](CN(C)S(=O)(=O)c2cccs2)Oc2c(NC(=O)CCCN(C)C)cccc2C1=O,/,0,/,/,/,/,/
CCCN(C)C[C@@H]1Oc2cc(C#CCC(C)C)ccc2S(=O)(=O)N([C@@H](C)CO)C[C@H]1C,/,-1,-1,1,-15,-10,/
Cn1c(NCCN2CCCC2)nc2cc(-c3ccsc3)sc2c1=O,58*,0,-18,3,-18,-6,-3%
CN1c2ccc(-c3cccc(F)c3)cc2[C@@H]2[C@@H](CCN2C(=O)C2CCC2)[C@H]1CO,/,0,-5,9,10,11,/
C[C@H](CO)N1C[C@H](C)[C@@H](CN(C)S(=O)(=O)c2ccccc2)Oc2ccc(NC(=O)CCCCCC(=O)Nc3ccccc3N)cc2C1=O,/,0,1,-4,2,2,/
